# Assay results as given in ChEMBL document CHEMBL3758106, “Antitumor Activity of Americanin A Isolated from the Seeds of Phytolacca americana by Regulating the ATM/ATR Signaling Pathway and the Skp2-p27 Axis in Human Colon Cancer Cells” (J Nat Prod, 2015).
# Activity calls are given as the source filed them. The rule behind the calls is not given here.
# Tests used:
# HCT-116 [1] = assay: Induction of cell cycle arrest in human HCT116 cells assessed as accumulation at G2/M phase at 30 uM after 48 hrs by propidium iodide staining-based flow cytometric analysis in presence of RNase A (reference value: 19.7%); assay type: functional
# HCT-116 [2] = assay: Induction of apoptosis in human HCT116 cells assessed as viable cells at 15 uM after 48 hrs by annexin V-FITC/propidium iodide staining-based flow cytometric analysis (reference value: 91.2%); assay type: functional; conditions: HCT-116, 48 h, read-out: Activity
# HCT-116 [3] = assay: Induction of apoptosis in human HCT116 cells assessed as viable cells at 30 uM after 48 hrs by annexin V-FITC/propidium iodide staining-based flow cytometric analysis (reference value: 91.2%); assay type: functional; conditions: HCT-116, 48 h, read-out: Activity
# HCT-116 [4] = assay: Induction of apoptosis in human HCT116 cells assessed as early apoptotic cells at 30 uM after 48 hrs by annexin V-FITC/propidium iodide staining-based flow cytometric analysis (reference value: 1.6%); assay type: functional
# HCT-116 [5] = assay: Induction of apoptosis in human HCT116 cells assessed as dead cells at 30 uM after 48 hrs by annexin V-FITC/propidium iodide staining-based flow cytometric analysis (reference value: 4.2%); assay type: functional
# HCT-116 [6] = assay: Induction of apoptosis in human HCT116 cells assessed as late apoptotic cells at 30 uM after 48 hrs by annexin V-FITC/propidium iodide staining-based flow cytometric analysis (reference value: 7.2%); assay type: functional
# HCT-116 [7] = assay: Induction of apoptosis in human HCT116 cells assessed as viable cells at 30 uM after 48 hrs by annexin V-FITC/propidium iodide staining-based flow cytometric analysis in presence of NAC (reference value: 87.4%); assay type: functional; conditions: HCT-116, 48 h, read-out: Activity
# [8] = Antitumor activity against human HCT116 cells xenografted in nude mouse assessed as tumor growth inhibition at 5 mg/kg, ip administered 3 times per week measured on day 41; assay type: functional; conditions: HCT-116, ip, 984 h, read-out: TGI
# Summary of the method: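 Nude mice given 2 × 10^6 HCT116 cells subcutaneously in flank; at ~120 mm3 randomised, six per group; ip dosing in 200 μL, test agent 5 or 10 mg/kg three times weekly, irinotecan 10 mg/kg once weekly; tumour volume measured twice weekly to day 41; body weight tracked for toxicity.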
# HCT-116 [9] = assay: Induction of cell cycle arrest in human HCT116 cells assessed as accumulation at G2/M phase at 15 uM after 24 hrs by propidium iodide staining-based flow cytometric analysis in presence of RNase A (reference value: 20.6%); assay type: functional
# HCT-116 [10] = assay: Induction of cell cycle arrest in human HCT116 cells assessed as accumulation at G0/G1 phase at 30 uM after 24 hrs by propidium iodide staining-based flow cytometric analysis in presence of RNase A (reference value: 64.6%); assay type: functional
# HCT-116 [11] = assay: Induction of cell cycle arrest in human HCT116 cells assessed as accumulation at sub-G1 phase at 30 uM after 24 hrs by propidium iodide staining-based flow cytometric analysis in presence of RNase A (reference value: 1.5%); assay type: functional
# [12] = Downregulation of cyclin B1 expression in human HCT116 cells at 7.5 to 30 uM after 24 hrs by Western blot analysis; assay type: functional, cell-based; conditions: HCT-116
# Summary of the method: (§1)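 HCT116 cells exposed 24 h in complete medium; lysed in RIPA buffer (pH 8.0), protein by BCA, equal loads run on 8–13% SDS-PAGE, PVDF transfer, blocked in 5% BSA/TBST, primary antibodies overnight at 4 °C, HRP secondaries 2 h RT, ECL detection; β-actin as loading control.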
# [13] = Antiproliferative activity against human HCT116 cells assessed as cell viability after 48 hrs by SRB assay; assay type: functional, cell-based; conditions: HCT-116, 48 h
# Summary of the method: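 HCT116 cells in 96-well plates exposed 24, 48 or 72 h; TCA fixation, 0.4% SRB staining, dye solubilised in 10 mM Tris pH 10.0, absorbance at 515 nm; viability relative to solvent-treated control.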
# [14] = Upregulation of ATM expression in human HCT116 cells at 1 hr by Western blot analysis; assay type: functional, cell-based; conditions: HCT-116
# [15] = Downregulation of ATR expression in human HCT116 cells at 30 uM after 1 hr by Western blot analysis; assay type: functional, cell-based; conditions: HCT-116, TDE = time-dependent effect
# Summary of the method: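 HCT116 cells exposed for 1 h in complete medium; RIPA lysates quantified by BCA, equal protein separated on 8–13% SDS-PAGE, transferred to PVDF, probed with primary antibodies overnight at 4 °C and HRP secondaries, chemiluminescence read-out.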
# [16] = Decrease in SCF E3 expression in human HCT116 cells at 7.5 to 30 uM after 24 hrs by western blot analysis; assay type: functional, cell-based; conditions: HCT-116; summary of the method: as §1
# HCT-116 [17] = assay: Induction of cell cycle arrest in human HCT116 cells assessed as accumulation at G0/G1 phase at 7.5 uM after 48 hrs by propidium iodide staining-based flow cytometric analysis in presence of RNase A (reference value: 54.3%); assay type: functional
# HCT-116 [18] = assay: Induction of cell cycle arrest in human HCT116 cells assessed as accumulation at G2/M phase at 7.5 uM after 48 hrs by propidium iodide staining-based flow cytometric analysis in presence of RNase A (reference value: 19.7%); assay type: functional
# A549 = assay: Antiproliferative activity against human A549 cells after 24 to 72 hrs by SRB assay; assay type: functional, cell-based
# Summary of the method: (§2)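 Cells grown in 96-well plates (RPMI 1640; MRC-5 in MEM, 10% FBS, antibiotics) with compound […]; fixed in 10% TCA 30 min at 4 °C, stained 0.4% SRB in 1% acetic acid 1 h, dye dissolved in 10 mM Tris pH 10.0, A515 read; viability as % of solvent control, IC50 by nonlinear regression; mean of three independent experiments.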
# [19] = (§3) Antiproliferative activity against human HCT116 cells after 24 to 72 hrs by SRB assay; assay type: functional, cell-based; conditions: HCT-116; summary of the method: as §2
# HCT-116 [20] = assay: as §3; assay type: functional, cell-based; summary of the method: as §2
# Mus musculus = assay: Upregulation of p21 in human HCT116 cells xenografted in nude mouse at 5 to 10 mg/kg, ip administered 3 times per week measured on day 41 by Western blot analysis; assay type: functional, organism-based; conditions: HCT-116
# Summary of the method: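 HCT116 xenografts in nude mice dosed ip at 5 or 10 mg/kg three times weekly to day 41. Portions of the excised frozen tumors were thawed on ice, homogenized in complete lysis buffer, protein quantified by Bradford, and p21, p27 and Skp2 assessed by Western blot with β-actin as internal control.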
# RKO = assay: Antiproliferative activity against human RKO cells after 24 to 72 hrs by SRB assay; assay type: functional, cell-based; summary of the method: as §2
# HCT-116 [21] = assay: Induction of morphological change in human HCT116 cells assessed as appearance of rounded cells at 30 uM after 24 to 48 hrs by phase contrast microscopic analysis; assay type: functional, cell-based
# Summary of the method: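 HCT116 cells incubated with compound for 24 h, then viewed and photographed under phase-contrast microscopy; also examined at 48 h.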
# HCT-116 [22] = assay: Induction of cell cycle arrest in human HCT116 cells assessed as accumulation at G0/G1 phase at 7.5 uM after 24 hrs by propidium iodide staining-based flow cytometric analysis in presence of RNase A (reference value: 64.6%); assay type: functional
compound,measurement,setting,value
O=C/C=C/c1ccc2c(c1)O[C@@H](CO)[C@H](c1ccc(O)c(O)c1)O2 [AMERICANIN A],Activity,HCT-116 [1],19%
same,viability at 15 µM,HCT-116 [2],76.3%
same,viability at 30 µM,HCT-116 [3],30.6%
same,Activity,HCT-116 [4],32.8%
same,Activity,HCT-116 [5],5.1%
same,Activity,HCT-116 [6],36.5%
same,viability at 30 µM,HCT-116 [7],73.2%
same,inhibition in vivo at 5 mg/kg,[8],45%
same,Activity,HCT-116 [9],31.8%
same,Activity,HCT-116 [10],39%
same,Activity,HCT-116 [11],4%
same,Activity,[12],Active
same,IC50,[13],9.6 µM
same,Activity,[14],Dose-dependent effect
same,Activity,[15],tde
same,Activity,[16],Active
same,Activity,HCT-116 [17],55.2%
same,Activity,HCT-116 [18],19%
same,IC50,A549,39.1 µM
same,IC50,[19],7.6 µM
same,Activity,HCT-116 [20],Dose-dependent effect
same,Activity,Mus musculus,Active
same,IC50,RKO,24.4 µM
same,Activity,HCT-116 [21],Active
same,Activity,HCT-116 [22],55.4%
